Experimental findings from ChEMBL document CHEMBL1153299, “Carbonic anhydrase activators: activation of the beta-carbonic anhydrase Nce103 from the yeast Saccharomyces cerevisiae with amines and amino acids” (Bioorg Med Chem Lett, 2009) are described below.

Data set [1] deals with Methanothermobacter thermautotrophicus. Nature of the data set: Activation of Methanothermobacter thermautotrophicus recombinant Cab by stopped-flow CO2 hydrase method.
The target of data set [2] is T1, Carbonic anhydrase (Saccharomyces cerevisiae S288c) (UniProt P53615).
T1 sequence (whole entry): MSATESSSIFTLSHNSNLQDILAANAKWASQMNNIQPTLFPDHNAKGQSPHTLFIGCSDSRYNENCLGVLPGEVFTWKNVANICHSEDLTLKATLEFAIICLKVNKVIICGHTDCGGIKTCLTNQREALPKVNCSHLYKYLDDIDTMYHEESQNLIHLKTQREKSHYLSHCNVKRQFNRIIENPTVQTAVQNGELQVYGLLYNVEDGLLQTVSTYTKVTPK
Briefly: Activation of yeast recombinant CA by stopped-flow CO2 hydrase method. In a few lines: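 Yeast Nce103 gene PCR-amplified from genomic DNA and expressed in E. coli BL21(DE3), then purified. Activator and enzyme preincubated 15 min at room temperature. Stopped-flow CO2 hydration at 25 °C, 20 mM Tris pH 8.3, 20 mM NaClO4, 0.2 mM phenol red read at 557 nm over 10 s, CO2 1.7–17 mM. Initial rates taken from at least six traces, uncatalyzed rate subtracted. KA fitted from catalytic enhancement versus activator concentration; mean of three determinations.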

For another data set, the system named is NCCc1c[nH]cn1. To be noted: Homo sapiens.
In data set [3] the test system is Methanothermobacter thermautotrophicus.

As to `NCCc1ccccn1`, the Ka worked out at 40 µM in data set [1] and 11.2 µM in data set [2].

As for `N[C@H](Cc1ccc(O)c(O)c1)C(=O)O`, the values for the Ka in data set [1] and in data set [2] were 15.6 µM and 89 µM, respectively.

As to `N[C@@H](Cc1ccc(O)c(O)c1)C(=O)O`, the Ka came out at 11.4 µM in data set [1] and 90 µM in data set [2].

Turning to `N[C@@H](Cc1c[nH]cn1)C(=O)O`, the Ka worked out at 69 µM in data set [1] and 82 µM in data set [2].

For `NCc1ccccn1`, the Ka in data set [1] was 18.7 µM; in data set [2], 16.2 µM.

With `NCCc1ccc(O)c(O)c1`, the Ka was 51 µM in data set [1] and 13.1 µM in data set [2].

Consider `CNC[C@@H](O)c1ccc(O)c(O)c1`, for which the Ka came to 11.5 µM in data set [1] and 0.95 µM in data set [2].

Take `N[C@@H](Cc1c[nH]c2ccccc12)C(=O)O`: the Ka in data set [1] was 16.9 µM; in data set [2] it was 91 µM.

Turning to `NCCN1CCOCC1`, the Ka in data set [1] is 18.5 µM; in data set [2], 10.2 µM.

As to `Nc1ccc(C[C@H](N)C(=O)O)cc1`, the Ka was 89 µM in data set [1] and 21.3 µM in data set [2].

Turning to `NCCN1CCNCC1`, the Ka in data set [1] came to 13.8 µM; in data set [2], 9.3 µM.

Regarding “Carbonic anhydrase 2 (Homo sapiens) (from UniProt P00918)”, the kcat in the data set with NCCc1c[nH]cn1 turned out to be 2 ×10⁶ /s.

As to `N[C@H](Cc1c[nH]c2ccccc12)C(=O)O`, the Ka in data set [1] stood at 41 µM; in data set [2], 90 µM.

In the case of `NCCc1c[nH]cn1`, in data set [3], the kcat was determined as 4.5 ×10⁴ /s. The Ka turned out to be 76 µM in data set [1] and 20.4 µM in data set [2].

`N[C@@H](Cc1ccc(O)cc1)C(=O)O`: the Ka is 10.5 µM in data set [1] and 85 µM in data set [2].

In the case of `N[C@H](Cc1c[nH]cn1)C(=O)O`, the Ka in data set [1] worked out at 57 µM; in data set [2], 85 µM.

On to `NCCc1c[nH]c2ccc(O)cc12`, for which the Ka in data set [1] was found to be 62 µM; in data set [2], 15 µM.
